Sampled rows, rich in hits. Any-hit rate of the full collection: about 3.4%.
HMGR II inh: E. faecalis class II HMG-CoA reductase inhibition | purified E. faecalis HMGR, NADPH absorbance 340 nm kinetic | inhibition, % at 10 µM | 190,000 compounds, 0.41% hits | AID 1066;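 active = inhibition above a set limit, the median over all tested compounds plus 3 SD, cut at about 9.5% in these data; inconclusive = no clear call, values can overlap the other calls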;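 also: enzyme runs in reverse so mevalonate oxidation gives rising NADPH absorbance; 0% = complete reaction with DMSO and 100% = background rate lacking mevalonate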
PHOSPHO1 block: PHOSPHO1 (human) inhibition; recombinant PHOSPHO1, absorbance phosphatase assay; inhibition, % at 13.3 µM; 290,000 compounds, 1.1% hits; AID 1565; in the data active = inhibition above about 60%
Target sequence (Q8TCT1 whole entry, looked up): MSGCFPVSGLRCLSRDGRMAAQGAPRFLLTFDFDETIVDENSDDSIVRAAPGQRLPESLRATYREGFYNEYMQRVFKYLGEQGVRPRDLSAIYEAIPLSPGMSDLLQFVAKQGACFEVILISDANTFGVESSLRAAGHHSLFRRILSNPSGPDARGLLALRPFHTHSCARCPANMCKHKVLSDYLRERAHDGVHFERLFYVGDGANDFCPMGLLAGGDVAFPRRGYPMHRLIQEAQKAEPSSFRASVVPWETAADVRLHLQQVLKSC
Runt-SMMHC FRET: Runt domain-CBFb-SMMHC interaction inhibition; inhibition, % at 20 µM; 220,000 compounds, 0.74% hits; Q01196+Q13951; AID 1434; Cerulean-Runt/Venus-CBFb-SMMHC FRET ratio 530/480, 1 h;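 active = mean inhibition across duplicate retests at 20 µM reaching about 50%, limit read from the data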;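 also: 0% = DMSO wells and 100% = wells with excess untagged CBFb-SMMHC; inhibitors lower the FRET ratio by blocking Runt binding to CBFb-SMMHC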
Runt-CBFb FRET: Runt domain-CBFb interaction inhibition; AID 1496; Cerulean-Runt/Venus-CBFb FRET ratio 530/480, 1 h; inhibition, % at 20 µM; Q01196+Q13951; 220,000 compounds, 0.46% hits;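 active = inhibition over about 50% at 20 µM in the single-dose screen, limit read from the data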;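 also: 0% = DMSO wells and 100% = excess unlabeled CBFb competitor control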
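Reagent – Venus-CBFb binding partner, 100 nM · Assay system – Cerulean-tagged RUNX1 Runt domain (FRET donor) fusion protein · Input – 100 nM per protein · Incubation – two 1 h room-temperature incubations shielded from light · Measured by – FRET fluorescence · Medium – Tris buffer pH 7.5 with salts and BSA · Benchmarks – unlabeled CBFb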
Wee1 degr inh: inhibitors of human Wee1 degradation | 220,000 compounds, 1.2% hits | HeLa Luc-Wee1K328M stability, luciferase luminescence; 100% = proteasome inhibitor MG132 effect | reporter increase, % at 5 µM | P30291 | AID 1321;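 active = activation above the mean of all tested compounds plus 3 SD, set per screening run, cut at about 8.8% in these data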;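 also: cells exposed to compound for 20 h before luminescence read; 0% = DMSO alone and 100% = MG132 at 30 µM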
RanGTP-Imp inh: inhibitors of RanGTP-importin-beta interaction, primary screen, biochemical, FRET, CFP-Ran, YFP-importin-beta, homogeneous; cell-free CFP-Ran/YFP-importin-beta FRET ratio; inhibition, % (test concentration not listed); 300,000 compounds, 1.1% hits;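 active = more than half of the replicate wells show a fall in the fluorescence ratio signal beyond about 16%, limit read from the data, passing the limit was not always enough; inconclusive = exactly half of the replicate wells pass the set limit; inactive = fewer than half of replicates pass the limit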;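 also: 0% = DMSO wells and 100% = Ran loaded with GDP instead of GTP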
Wee1 degr conf: human Wee1 degradation inhibition, confirmation. activation, % at 5 µM. shares compounds with Wee1 degr inh. 1,100 compounds, 4% hits. AID 1410. HeLa Luc-Wee1K328M degradation, luminescence; vehicle 0%, proteasome-blocked wells 100%; in the data active = activation above about 8.9%
* = called active by the depositor; ? = inconclusive; / = not tested or not shown.

SMILES | HMGR II inh | PHOSPHO1 block | Runt-SMMHC FRET | Runt-CBFb FRET | Wee1 degr inh | RanGTP-Imp inh | Wee1 degr conf
CC1CCCCN1C(=O)Cn1c(=O)n(-c2ccc(F)cc2)c(=O)c2sccc21 (centres undefined) | -6.0 | 4.4 | 1.2 | -3.6 | 10.9* | 4.9 | 3.8
Cc1ccc(/C=C/C(=O)Nc2ccc([N+](=O)[O-])cc2)o1 | 0.7 | 18.3 | -7.0 | 1.8 | 0.3 | ? | /
O=C(CCCCn1c(=O)c2ccccc2n(Cc2ccccc2)c1=O)NC1CCN(Cc2ccccc2)CC1 | 0.9 | -12.7 | -3.1 | 0.3 | 11.1* | 0.6 | -0.1
O=C1N=C(N2CCCCC2)SC1=C1CCCCC1 | -3.9 | 18.6 | 2.4 | 3.2 | 3.0 | 5.2 | /
O=C1N=C(N2CCCC2C(=O)O)S/C1=C\c1ccco1 (centres undefined) | -3.0 | -19.0 | 4.2 | 18.3 | 12.9* | 3.1 | 2.6
CC(C)C(=O)Nc1nnc(SCC(=O)NCc2ccc3c(c2)OCO3)s1 | 1.5 | 36.2 | -1.4 | 0.3 | 11.6* | -0.9 | 1.0
CCN(CC)S(=O)(=O)c1cc(C(=O)Nc2ccncc2)ccc1Cl | -0.3 | 40.8 | 2.6 | -2.9 | 2.4 | 4.8 | /
COc1ccc(C(c2nnnn2C2CCCC2)N2CCC(C)CC2)c(OC)c1 (centres undefined) | 4.7 | 6.3 | -2.6 | 0.3 | 41.0* | 4.2 | -0.6
CCCSc1nsc(NC(=O)CCC)n1 | -3.1 | -7.7 | -7.4 | / | 13.4* | 1.2 | 3.8
Cc1ccc(-c2nc(NCC3CCCO3)sc2C)cc1 (centres undefined) | 12.1* | 1.8 | 2.8 | 11.8 | 0.2 | -5.0 | /
Cc1cc(Cl)ccc1OCCCC(=O)NNC(=O)c1ccccc1O | / | / | / | / | / | 5.2 | /
CN(CCNC(=O)CN1C(=O)CSc2ccc(S(=O)(=O)N3CCCC3)cc21)Cc1ccccc1 | 0.8 | 11.2 | 2.7 | 1.3 | 10.2* | 3.5 | /
Cc1cccc(NC(=O)C2CC(=O)N(Cc3ccccc3)C2)n1 (centres undefined) | / | / | / | / | / | -5.8 | /
Cc1ccc(N(CC(O)CN2C(=O)NC(C)(C)C2=O)S(=O)(=O)c2ccc(C)cc2)cc1 (centres undefined) | / | 15.0 | -0.6 | 0.0 | 13.1* | -1.7 | -0.3
Cc1cccc(Nc2nc(-c3ccncc3)cs2)c1 | 4.5 | -16.5 | -1.1 | -3.1 | -0.2 | -19.9 | /
O=C1CCCc2sccc2N1 | -0.1 | -11.7 | 0.3 | -0.5 | -0.5 | 6.0 | /
O=C(c1cccc([N+](=O)[O-])c1)N1CCN(S(=O)(=O)N2CCCCC2)CC1 | / | 18.4 | / | / | / | ? | /
Fc1ccc(CSc2ccc(-c3ccco3)nn2)cc1 | -7.0 | -0.8 | 35.4 | 43.0 | 11.8* | -1.8 | 7.3
CCCCCCCCCCC(=O)Nc1cccnc1 | 2.2 | 36.8 | -3.4 | -3.1 | -0.7 | -0.6 | /
Cc1nn2cc(-c3ccc(Cl)cc3)nc2s1 | -2.3 | -5.7 | -3.8 | 2.3 | 13.8* | 1.2 | 0.1
COc1ccc(Cl)cc1Nc1nc(-c2sc(NC(=O)c3ccccc3)nc2C)cs1 | -9.6 | -53.0 | -5.6 | 2.6 | -1.2 | 5.9 | /
CN(C)c1ccc(NC(=O)CCn2c(=S)oc3ccccc32)cc1 | -6.7 | 42.6 | -0.3 | -2.0 | 11.3* | 0.7 | 2.3
O=C(NC1CCCCC1)C(c1ccco1)N(C(=O)c1csnn1)c1cccc(F)c1 (centres undefined) | / | 22.4 | / | / | / | -0.1 | /
COc1ccc(NC(=O)c2onc(C)c2Cl)cc1 | / | 9.0 | -2.4 | 0.4 | 17.0* | -2.6 | -1.4
CCOC(=O)c1c(NC(=O)c2ccc(S(=O)(=O)N3CCOCC3)cc2)sc2c1CCN(C(C)C)C2 | / | -19.6 | / | / | / | 7.0 | /
SMILES | HMGR II inh | PHOSPHO1 block | Runt-SMMHC FRET | Runt-CBFb FRET | Wee1 degr inh | RanGTP-Imp inh | Wee1 degr conf
CC(C)n1c(C(F)(F)F)nc2cc(C(=O)N3CCCCC3)ccc21 | / | 28.5 | -1.0 | 3.0 | 2.0 | 1.8 | /
COc1ccc(NC(=O)COc2ccc(C(=O)NC3CCCc4ccccc43)cc2OC)cc1 (centres undefined) | -0.7 | 14.7 | -17.8 | -2.0 | 15.6* | -2.5 | 2.6
C/C(=N\Nc1nc(-c2ccccc2)cs1)c1cccs1 | -8.1 | -17.7 | 7.1 | 21.2 | 1.7 | 2.4 | /
COC(=O)Cc1c(C(=O)OC)nnn1-c1ccc(OC(F)(F)F)cc1 | -3.5 | 4.0 | -0.4 | -0.2 | 15.9* | 0.1 | 4.7
COC(=O)c1c(NC(=O)c2ccc(C)cc2)csc1C | / | 29.0 | -2.7 | -2.0 | 13.0* | -1.3 | 4.0
COc1ccc(OC)c2[nH]c(=O)c(CCNC(=O)C(C)C)cc12 | -0.7 | -6.0 | -1.2 | 0.8 | -1.3 | -1.3 | /
CCOc1cc(C(=O)Oc2cc(C)[nH]c(=O)c2[N+](=O)[O-])cc(OCC)c1OCC | / | 33.2 | / | / | / | -0.5 | /
CC1(C)Cc2nc3sc4c(SCC(=O)NCc5ccccc5)ncnc4c3cc2CO1 | 0.6 | 13.0 | -2.1 | -2.3 | 13.5* | 2.8 | 0.1
O=C(N/N=C/C(Br)=C\c1ccccc1)c1cccs1 | / | -9.9 | 1.2 | 0.9 | 12.4* | -2.5 | 5.4
CCOc1cc(-c2nc(-c3ccccc3OC)no2)cc(OCC)c1OCC | 1.0 | -44.2 | -8.6 | -11.6 | 13.8* | 2.3 | -0.3
Cc1nc2ccc(NC(=O)c3ccc4ccccc4n3)cc2s1 | -1.8 | 12.5 | 1.0 | -3.0 | -2.0 | -3.6 | /
O=C(NCCN1CCOCC1)c1ccncc1 | -1.3 | 5.7 | 2.5 | 1.4 | 11.7* | 4.5 | 4.8
Cc1cc(NC(=O)CCN2CCN(C)CC2)ccc1Br | / | 13.9 | / | / | / | 1.1 | /
Cc1nnc(SCC(=O)NCc2ccc(Cl)cc2)[nH]c1=O | 2.1 | 12.4 | -2.7 | 0.7 | -3.5 | -3.1 | /
CCOC(=O)c1ccc(NC(=O)c2c(N)n(Cc3ccccc3)c(=O)[nH]c2=O)cc1 | / | / | / | / | / | -1.8 | /
CCCCN1CNC(=S)N(CCc2ccccc2)C1 | -3.2 | -17.6 | 3.6 | -1.3 | 11.9* | -0.3 | 2.8
COc1ccc(NC(=O)CNS(=O)(=O)c2ccc(Cl)cc2)cc1OC | -4.0 | -5.8 | -1.5 | -1.4 | 15.4* | 0.6 | 3.3
COc1ccc(-n2cnc3cc(C(=O)NCC4CCCO4)ccc32)cc1 (centres undefined) | / | 10.6 | / | / | / | -0.9 | /
CC(=O)n1cc(Nc2ccc([N+](=O)[O-])cc2)c2ccccc21 | -10.6 | 27.5 | -4.3 | -1.4 | 5.7 | -2.6 | /
Cc1cc(C)c2c(N)c(C(=O)NNC(=O)c3ccccc3)sc2n1 | -4.1 | 32.3 | 1.9 | 1.6 | -0.5 | 11.1 | /
N=c1c(C(=O)NCCN2CCOCC2)cc2c(=O)n3ccccc3nc2n1Cc1ccc(F)cc1 | / | 18.1 | / | / | / | 127.4* | /
